What all share (format): functional
For assay [1], the system named is Radical scavenging activity. The assay can be described thus: Antioxidant activity assessed as DPPH radical scavenging activity at 200 uM after 30 mins by spectrophotometry. An outline of the steps: (§1)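 Wistar-independent cell-free assay: 5 µl sample in 96% ethanol (solutions 0.5, 1.0, 2.0, 4.0, 8.0, 12.0 mM before mixing) added to 195 µl DPPH in 96% ethanol (solution labelled […]). Incubated 30 min at 25 °C, then A518 read. %AA = (A_DPPH − A_sample)/(A_DPPH − A_ethanol)×100. Triplicates averaged. IC50 from linear regression of mean %AA against concentration. Resveratrol positive control.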
(In general: The DPPH test is a chemical assay of radical scavenging.)

The test system of assay [2] is Radical scavenging activity. The assay can be described thus: Antioxidant activity assessed as DPPH radical scavenging activity after 30 mins by spectrophotometry. Put shortly: as §1
For assay [3], the system named is Radical scavenging activity. The experiment in a line: Antioxidant activity assessed as DPPH radical scavenging activity at 50 uM after 30 mins by spectrophotometry. Put shortly:
as §1

In assay [4] the test system is Radical scavenging activity. The assay can be described thus: Antioxidant activity assessed as DPPH radical scavenging activity at 12.5 uM after 30 mins by spectrophotometry. Put shortly:
as §1

For assay [5], the system named is Rattus norvegicus. The assay can be described thus: Antioxidant activity against CCl4-induced oxidative hepatic injury Wistar albino rat model assessed as effect on liver cytosolic SOD activity per mg protein at 100 mg/kg, ip for 7 consecutive days prior to CCL4 challenge measured 24 hrs post CCl4 challenge (reference value: 5.42 +/-0.29 U/mg protein). Conditions: route intraperitoneal. An outline of the steps: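 Wistar albino rats (100–150 g), 7 per group, dosed i.p. at 100 mg/kg/day for 7 days. Then CCl4 in olive oil (1:1) i.p. at 0.6 mL/kg. Liver taken 24 h later, homogenized in 1.15% KCl-10 mM phosphate/EDTA pH 7.4, cytosol obtained by sequential centrifugation. SOD read as the rate of cytochrome C reduction at 550 nm over 5 min (xanthine/xanthine oxidase, KCN, deoxycholate). Units/mg Lowry protein.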

Assay [6] concerns Radical scavenging activity. The experiment in a line: Antioxidant activity assessed as DPPH radical scavenging activity at 300 uM after 30 mins by spectrophotometry. Put shortly: as §1
In assay [7] the test system is Rattus norvegicus. The experiment in a line: Antioxidant activity against CCl4-induced oxidative hepatic injury Wistar albino rat model assessed as effect on liver cytosolic catalase activity per mg protein at 100 mg/kg, ip for 7 consecutive days prior to CCL4 challenge measured 24 hrs post CCl4 challenge (reference value: 218.25 +/-11.43 U/mg protein). Conditions: route intraperitoneal.

Assay [8] concerns Radical scavenging activity. The experiment in a line: Antioxidant activity assessed as DPPH radical scavenging activity at 25 uM after 30 mins by spectrophotometry. Put shortly: as §1
The subject of assay [9] is Rattus norvegicus. The assay can be described thus: Antioxidant activity against CCl4-induced oxidative hepatic injury Wistar albino rat model assessed as effect on liver cytosolic GSH-Px activity per mg protein at 100 mg/kg, ip for 7 consecutive days prior to CCL4 challenge measured 24 hrs post CCl4 challenge (reference value: 0.27 +/-0.01 U/mg protein). Conditions: route intraperitoneal.

Assay [10] deals with Radical scavenging activity. The experiment in a line: Antioxidant activity assessed as DPPH radical scavenging activity at 100 uM after 30 mins by spectrophotometry. Put shortly: as §1

The values below come from ChEMBL document CHEMBL2321718, “Antioxidant activities of thiosemicarbazones from substituted benzaldehydes and N-(tetra-O-acetyl-β-D-galactopyranosyl)thiosemicarbazide” (Eur J Med Chem, 2013).

The IC50 is the point on the concentration scale where inhibition reaches its midpoint.

As for `CC(=O)OC[C@H]1O[C@@H](NC(=S)N/N=C/c2ccc(C(C)C)cc2)[C@H](OC(C)=O)[C@@H](OC(C)=O)[C@H]1OC(C)=O`, the Activity in assay [1] stood at 18.1%; in assay [3], 9.65%; in [4], 2.17%; in the assay on Rattus norvegicus [5], 9.92 U/mg; in assay [6], 24.5%; in the assay on Rattus norvegicus [7], 391 U/mg. The Activity in [8] was 5.32%; in the assay on Rattus norvegicus [9], 1.01 U/mg; in [10], 15.1%. Further, in [2], the IC50 is greater than 300 µM.
Take `CC(=O)OC[C@H]1O[C@@H](NC(=S)N/N=C/c2cccc([N+](=O)[O-])c2)[C@H](OC(C)=O)[C@@H](OC(C)=O)[C@H]1OC(C)=O`: the Activity in assay [1] was found to be 38.3%; in [3] it was 19.6%; in assay [4] it was 7.05%; in the assay with Rattus norvegicus [5], 9.01 U/mg; in assay [6] it was 51.2%; with Rattus norvegicus [7], 361 U/mg. The Activity in assay [8] was 13.7%; with Rattus norvegicus [9], 0.73 U/mg; in [10], 26.3%. For the same compound, the IC50 in assay [2] turned out to be 283 µM.
Regarding `CC(=O)OC[C@H]1O[C@@H](NC(=S)N/N=C/c2ccc(Br)cc2)[C@H](OC(C)=O)[C@@H](OC(C)=O)[C@H]1OC(C)=O`, the Activity in assay [1] is 35.4%; in assay [3] it was 17.5%; in assay [4], 5.38%; in the assay with Rattus norvegicus [5], 9.95 U/mg; in assay [6] it was 44.3%; in the assay on Rattus norvegicus [7] it was 389 U/mg. For the same compound, the Activity in [8] is 9.04%; in the assay with Rattus norvegicus [9], 0.98 U/mg; in [10], 23.5%. The IC50 in assay [2] was greater than 300 µM.
Turning to `CC(=O)OC[C@H]1O[C@@H](NC(=S)N/N=C/c2ccc([N+](=O)[O-])cc2)[C@H](OC(C)=O)[C@@H](OC(C)=O)[C@H]1OC(C)=O`, the Activity in [1] is 53.3%; in assay [3], 18.5%; in assay [4], 6.11%; in the assay on Rattus norvegicus [5], 8.79 U/mg; in assay [6] it was 64.5%; in the assay on Rattus norvegicus [7] it was 352 U/mg. The Activity in [8] came out at 11.3%; in the assay on Rattus norvegicus [9] it was 0.71 U/mg; in [10], 29.1%. The IC50 in assay [2] is 210 µM.
`CC(=O)OC[C@H]1O[C@@H](NC(=S)N/N=C/c2ccc(F)cc2)[C@H](OC(C)=O)[C@@H](OC(C)=O)[C@H]1OC(C)=O`: the Activity in assay [1] turned out to be 55.6%; in [3], 17.1%; in assay [4], 8.51%; in the assay with Rattus norvegicus [5], 8.6 U/mg; in assay [6], 67.2%; in the assay on Rattus norvegicus [7], 351 U/mg. The Activity came out at 13.3% in [8], 0.69 U/mg in the assay with Rattus norvegicus [9] and 34.3% in assay [10]. Further, in assay [2], the IC50 was 197 µM.
As for `COc1ccc(/C=N/NC(=S)N[C@@H]2O[C@H](COC(C)=O)[C@H](OC(C)=O)[C@H](OC(C)=O)[C@H]2OC(C)=O)cc1O`, the Activity was determined as 56.8% in assay [1]; 28.2% in assay [3]; 8.16% in assay [4]; 8.76 U/mg in the assay with Rattus norvegicus [5]; 69.6% in assay [6]; 352 U/mg in the assay on Rattus norvegicus [7]. In addition, the Activity in assay [8] stood at 17.4%; in the assay on Rattus norvegicus [9], 0.59 U/mg; in assay [10] it was 40.1%. Moreover, in assay [2], the half-maximal inhibitory concentration (IC50) was 182 µM.
Consider `CC(=O)OC[C@H]1O[C@@H](NC(=S)N/N=C/c2ccc(O)cc2)[C@H](OC(C)=O)[C@@H](OC(C)=O)[C@H]1OC(C)=O`, for which the Activity in assay [1] came out at 68.7%; in assay [3], 33.3%; in assay [4] it was 11.4%; with Rattus norvegicus [5], 8.24 U/mg; in assay [6], 75.1%; in the assay on Rattus norvegicus [7], 332 U/mg. Also, the Activity in assay [8] worked out at 22.6%; in the assay with Rattus norvegicus [9], 0.51 U/mg; in assay [10], 49.2%. The IC50 in [2] was 108 µM.
For `COc1cc(/C=N/NC(=S)N[C@@H]2O[C@H](COC(C)=O)[C@H](OC(C)=O)[C@H](OC(C)=O)[C@H]2OC(C)=O)ccc1O`, the Activity stood at 71.2% in assay [1]; 45.6% in assay [3]; 9.45% in assay [4]; 6.57 U/mg in the assay on Rattus norvegicus [5]; 74% in assay [6]; 290 U/mg with Rattus norvegicus [7]. The figures for the Activity (in assay [8]; in the assay with Rattus norvegicus [9]; in assay [10]) were 27.1%, 0.37 U/mg and 60.3%, respectively. In assay [2], the IC50 amounted to 75 µM.
For the compound `CC(=O)OC[C@H]1O[C@@H](NC(=S)N/N=C/c2ccc(C)cc2)[C@H](OC(C)=O)[C@@H](OC(C)=O)[C@H]1OC(C)=O`, the Activity in assay [1] turned out to be 53.3%; in [3], 18.1%; in assay [4], 7.21%; in the assay with Rattus norvegicus [5] it was 8.82 U/mg; in assay [6], 65%; in the assay with Rattus norvegicus [7] it was 354 U/mg. In addition, the Activity in assay [8] amounted to 12.8%; in the assay on Rattus norvegicus [9], 0.72 U/mg; in assay [10], 32.8%. Also, the IC50 in assay [2] worked out at 206 µM.
For `CC(=O)OC[C@H]1O[C@@H](NC(=S)N/N=C/c2ccc(N(C)C)cc2)[C@H](OC(C)=O)[C@@H](OC(C)=O)[C@H]1OC(C)=O`, the Activity was found to be 74.5% in [1]; 48.9% in assay [3]; 14.3% in assay [4]; 5.81 U/mg with Rattus norvegicus [5]; 78.5% in assay [6]; 295 U/mg in the assay on Rattus norvegicus [7]. The Activity in assay [8] worked out at 30.9%; with Rattus norvegicus [9], 0.71 U/mg; in [10], 68.2%. Further, the IC50 in [2] stood at 56 µM.
Regarding `CC(=O)OC[C@H]1O[C@@H](NC(=S)N/N=C/c2ccc(Cl)cc2)[C@H](OC(C)=O)[C@@H](OC(C)=O)[C@H]1OC(C)=O`, the Activity in assay [1] stood at 38.4%; in assay [3] it was 17.6%; in [4], 7.15%; in the assay with Rattus norvegicus [5], 8.91 U/mg; in assay [6], 55.4%; in the assay on Rattus norvegicus [7], 358 U/mg. The Activity in [8] came to 10.1%; in the assay with Rattus norvegicus [9] it was 0.7 U/mg; in [10] it was 19.8%. Besides, in assay [2], the half-inhibitory concentration (IC50) is 270 µM.
For `CCOc1cc(/C=N/NC(=S)N[C@@H]2O[C@H](COC(C)=O)[C@H](OC(C)=O)[C@H](OC(C)=O)[C@H]2OC(C)=O)ccc1O`, the Activity in [1] stood at 68.3%; in [3], 45.4%; in assay [4], 14.2%; in the assay on Rattus norvegicus [5] it was 6.45 U/mg; in assay [6] it was 69.2%; in the assay on Rattus norvegicus [7], 284 U/mg. In addition, the Activity in assay [8] came out at 30.2%; in the assay with Rattus norvegicus [9], 0.69 U/mg; in [10], 59.4%. Further, the IC50 in assay [2] was found to be 71 µM.
For `COc1cccc(/C=N/NC(=S)N[C@@H]2O[C@H](COC(C)=O)[C@H](OC(C)=O)[C@H](OC(C)=O)[C@H]2OC(C)=O)c1`, the Activity in assay [1] was 34%; in [3], 15.6%; in assay [4], 7.34%; in the assay on Rattus norvegicus [5], 8.89 U/mg; in [6] it was 55.1%; in the assay with Rattus norvegicus [7], 362 U/mg. Also, the Activity in [8] is 11.5%; in the assay on Rattus norvegicus [9], 0.71 U/mg; in assay [10] it was 27.2%. Further, the half-maximal inhibitory concentration (IC50) in [2] came to 276 µM.
As for `Oc1ccc(/C=C/c2cc(O)cc(O)c2)cc1` [RESVERATROL], the Activity stood at 70.4% in [1]; 33.8% in assay [3]; 9.13% in [4]; 7.49 U/mg in the assay with Rattus norvegicus [5]; 75.6% in [6]; 285 U/mg with Rattus norvegicus [7]. The Activity in [8] is 22.6%; with Rattus norvegicus [9], 0.35 U/mg; in assay [10], 54%. The IC50 in assay [2] was found to be 94 µM.
